Reference: ChEMBL document CHEMBL2046342, “Re-engineering aryl methylcarbamates to confer high selectivity for inhibition of Anopheles gambiae versus human acetylcholinesterase” (2012)
≈ marks a conversion by molar mass, not a printed value.

Key:
[1] = biological target: Acetylcholinesterase (Anopheles gambiae) (UniProt Q869C3); assay: Inhibition of Anopheles gambiae AChE expressed in Escherichia coli after 6 mins by Ellman assay
Method in brief: (§1)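 Time-dependent inactivation of recombinant AgAChE (purified to 2,500 ± 100 U/mg) monitored by Ellman assay. Residual velocity (v/v0) was measured against incubation time at fixed inhibitor levels, and kobs came from the ln(v/v0) vs t slope. kobs at three or more [I] was plotted against [I], and the linear slope gave apparent second-order ki (mM⁻¹ min⁻¹). Final DMSO was constant at 0.1% (v/v).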

[2] = biological target: Acetylcholinesterase (Homo sapiens) (UniProt P22303); assay: Inhibition of human recombinant AChE after 6 mins by Ellman assay
Acetylcholinesterase (Homo sapiens), sequence (P22303 whole entry): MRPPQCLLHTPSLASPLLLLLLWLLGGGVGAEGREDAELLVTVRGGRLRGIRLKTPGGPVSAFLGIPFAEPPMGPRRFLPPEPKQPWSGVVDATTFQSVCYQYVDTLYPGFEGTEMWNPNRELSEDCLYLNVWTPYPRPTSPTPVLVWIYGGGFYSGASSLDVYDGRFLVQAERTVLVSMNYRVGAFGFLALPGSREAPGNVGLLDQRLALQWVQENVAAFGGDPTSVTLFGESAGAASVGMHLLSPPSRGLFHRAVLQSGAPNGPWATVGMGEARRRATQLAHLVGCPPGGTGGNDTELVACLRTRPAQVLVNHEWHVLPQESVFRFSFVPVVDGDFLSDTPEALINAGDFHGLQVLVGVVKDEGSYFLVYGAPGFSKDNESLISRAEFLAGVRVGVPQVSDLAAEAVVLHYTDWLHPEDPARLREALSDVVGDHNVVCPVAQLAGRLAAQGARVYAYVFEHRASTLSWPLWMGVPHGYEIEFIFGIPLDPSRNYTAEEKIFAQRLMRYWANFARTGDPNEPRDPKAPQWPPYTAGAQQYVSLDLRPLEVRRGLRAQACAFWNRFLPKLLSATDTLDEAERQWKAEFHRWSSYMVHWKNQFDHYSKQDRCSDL
Method in brief: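 Recombinant human AChE was assayed by Ellman method for time-dependent inactivation at fixed inhibitor concentrations. Pseudo-first-order kobs was taken from ln(v/v0) vs incubation time. Three or more inhibitor levels gave kobs vs [I], and its linear slope gave apparent ki (mM⁻¹ min⁻¹). DMSO was held at 0.1% (v/v) final.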

[3] = Selectivity ratio of Ki for Anopheles gambiae AChE to Ki for human recombinant AChE
Method in brief: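 Ratio ki(Ag)/ki(h) of apparent second-order inactivation constants, both from Ellman-assay kobs vs [I] slopes using purified recombinant AgAChE and recombinant hAChE. Error in the ratio was computed by standard propagation of error.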

Anopheles gambiae [4] = assay: Toxicity in Anopheles gambiae G3 assessed as mortality treated as tarsal contact using dried filter papers after 24 hrs; format: functional; conditions: G3, 24 h
Anopheles gambiae [5] = assay: Toxicity in anesthetized Anopheles gambiae G3 assessed as mortality treated as topical application assessed per mosquito after 24 hrs; format: functional
Anopheles gambiae [6] = assay: Toxicity in Anopheles gambiae G3 assessed as mortality at 1000 ug/ml treated as tarsal contact using dried filter papers after 24 hrs; format: functional
Method in brief: (§2)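 Tarsal contact assay. Filter papers were treated with ethanolic carbamate solutions and dried, and adult Anopheles gambiae were exposed for 1 h. Mortality was scored after 24 h. Concentrations refer to the solutions used to treat the papers.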

Anopheles gambiae [7] = assay: Toxicity in Anopheles gambiae G3 assessed as mortality at 250 ug/ml treated as tarsal contact using dried filter papers after 24 hrs; format: functional; method in brief: as §2
[8] = biological target: Acetylcholinesterase (Anopheles gambiae) (UniProt Q869C3); assay: Inhibition of Anopheles gambiae AChE; conditions: concentration not given here; method in brief: as §1
[9] = Selectivity ratio of Torpedo californica AChE to human AChE
[10] = biological target: Acetylcholinesterase (Anopheles gambiae) (UniProt Q869C3); assay: Inhibition of Anopheles gambiae AChE at 6 uM after 1 hr

Acetylcholinesterase (Anopheles gambiae), sequence (Q869C3 39-737 limits assumed): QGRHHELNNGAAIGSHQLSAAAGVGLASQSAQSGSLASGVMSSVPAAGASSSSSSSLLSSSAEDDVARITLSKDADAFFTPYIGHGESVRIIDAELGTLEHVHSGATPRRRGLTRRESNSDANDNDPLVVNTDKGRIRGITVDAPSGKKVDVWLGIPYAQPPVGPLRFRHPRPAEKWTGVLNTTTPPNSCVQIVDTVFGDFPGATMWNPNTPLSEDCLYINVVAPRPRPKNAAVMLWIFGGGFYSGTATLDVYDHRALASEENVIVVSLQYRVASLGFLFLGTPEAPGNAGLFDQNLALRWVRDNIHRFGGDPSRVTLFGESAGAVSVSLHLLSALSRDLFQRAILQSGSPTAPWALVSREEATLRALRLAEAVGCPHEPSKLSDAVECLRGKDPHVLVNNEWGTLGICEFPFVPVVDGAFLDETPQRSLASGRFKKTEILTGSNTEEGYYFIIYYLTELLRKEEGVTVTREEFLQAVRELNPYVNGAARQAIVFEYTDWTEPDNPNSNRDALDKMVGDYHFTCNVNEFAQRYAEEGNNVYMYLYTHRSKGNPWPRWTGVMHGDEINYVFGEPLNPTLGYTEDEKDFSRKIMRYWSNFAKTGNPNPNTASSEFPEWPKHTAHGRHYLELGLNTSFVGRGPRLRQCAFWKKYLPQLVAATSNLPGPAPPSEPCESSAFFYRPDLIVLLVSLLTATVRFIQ

CNC(=O)Oc1cccc(CCC(C)C)c1
apparent second-order inhibition rate constant ki [1]: 4530 M⁻¹ s⁻¹
Kinact [2]: 86.7 M⁻¹ s⁻¹
Ratio Ki [3]: 53
LC50 (Anopheles gambiae [4]): 342 µg/mL (≈ 1550 µM)

CNC(=O)Oc1cccc([Si](C)(C)C)c1
apparent second-order inhibition rate constant ki [1]: 10800 M⁻¹ s⁻¹
Kinact [2]: 1130 M⁻¹ s⁻¹
Ratio Ki [3]: 9.6

CNC(=O)Oc1ccccc1SC
apparent second-order inhibition rate constant ki [1]: 1150 M⁻¹ s⁻¹
Kinact [2]: 85 M⁻¹ s⁻¹
Ratio Ki [3]: 14

CNC(=O)Oc1ccccc1OCC(C)C
apparent second-order inhibition rate constant ki [1]: 880 M⁻¹ s⁻¹
Kinact [2]: 10.8 M⁻¹ s⁻¹
Ratio Ki [3]: 81
LC50 (Anopheles gambiae [4]): 290 µg/mL (≈ 1300 µM)
LD50 (Anopheles gambiae [5]): 19 ng

CC[Si](C)(C)c1cccc(OC(=O)NC)c1
apparent second-order inhibition rate constant ki [1]: 25200 M⁻¹ s⁻¹
Kinact [2]: 1830 M⁻¹ s⁻¹
Ratio Ki [3]: 14
LC50 (Anopheles gambiae [4]): 169 µg/mL (≈ 712 µM)
LD50 (Anopheles gambiae [5]): 8 ng

CNC(=O)Oc1ccccc1SCC(C)C
apparent second-order inhibition rate constant ki [1]: 8770 M⁻¹ s⁻¹
Kinact [2]: 108 M⁻¹ s⁻¹
Ratio Ki [3]: 81
LC50 (Anopheles gambiae [4]): 212 µg/mL (≈ 886 µM)
LD50 (Anopheles gambiae [5]): 10 ng

CCCC(C)(C)c1cccc(OC(=O)NC)c1
apparent second-order inhibition rate constant ki [1]: 112000 M⁻¹ s⁻¹
Kinact [2]: 22700 M⁻¹ s⁻¹
Ratio Ki [3]: 4.9
LC50 (Anopheles gambiae [4]): 236 µg/mL (≈ 1000 µM)

CCC(C)COc1ccccc1OC(=O)NC (racemic)
apparent second-order inhibition rate constant ki [1]: 2080 M⁻¹ s⁻¹
Kinact [2]: 9.67 M⁻¹ s⁻¹
Ratio Ki [3]: 216
LC50 (Anopheles gambiae [4]): 445 µg/mL (≈ 1880 µM)
LD50 (Anopheles gambiae [5]): 33 ng

CNC(=O)Oc1cccc(C(C)(C)C(F)(F)F)c1
apparent second-order inhibition rate constant ki [1]: 26300 M⁻¹ s⁻¹
Kinact [2]: 2320 M⁻¹ s⁻¹
Ratio Ki [3]: 11
LC50 (Anopheles gambiae [4]): 61 µg/mL (≈ 233 µM)

CCC(CC)CSc1ccccc1OC(=O)NC
Activity (Anopheles gambiae [6]): 27%
apparent second-order inhibition rate constant ki [1]: 30800 M⁻¹ s⁻¹
Kinact [2]: 242 M⁻¹ s⁻¹
Ratio Ki [3]: 130
LD50 (Anopheles gambiae [5]): 10 ng

C=C(C)CSc1ccccc1OC(=O)NC
apparent second-order inhibition rate constant ki [1]: 6900 M⁻¹ s⁻¹
Kinact [2]: 125 M⁻¹ s⁻¹
Ratio Ki [3]: 55
LC50 (Anopheles gambiae [4]): 317 µg/mL (≈ 1340 µM)
LD50 (Anopheles gambiae [5]): 12 ng

CCC(C)(CC)c1cccc(OC(=O)NC)c1
Activity (Anopheles gambiae [7]): 72%
apparent second-order inhibition rate constant ki [1]: 88000 M⁻¹ s⁻¹
Kinact [2]: 9220 M⁻¹ s⁻¹
Ratio Ki [3]: 9.5

CNC(=O)Oc1ccccc1
apparent second-order inhibition rate constant ki [1]: 45.8 M⁻¹ s⁻¹
Kinact [2]: 3.33 M⁻¹ s⁻¹
Ratio Ki [3]: 13

CCC(CC)COc1cccc(OC(=O)NC)c1
apparent second-order inhibition rate constant ki [1]: 480 M⁻¹ s⁻¹
Kinact [2]: 83.3 M⁻¹ s⁻¹
Ratio Ki [3]: 5.8

CCC(C)c1cccc(OC(=O)NC)c1 (racemic)
apparent second-order inhibition rate constant ki [1]: 167000 M⁻¹ s⁻¹
Kinact [2]: 31800 M⁻¹ s⁻¹
Ratio Ki [3]: 5.3
LC50 (Anopheles gambiae [4]): 31 µg/mL (≈ 150 µM)
LD50 (Anopheles gambiae [5]): 1.6 ng

CCCc1cccc(OC(=O)NC)c1
apparent second-order inhibition rate constant ki [1]: 14700 M⁻¹ s⁻¹
Kinact [2]: 1060 M⁻¹ s⁻¹
Ratio Ki [3]: 14
LC50 (Anopheles gambiae [4]): 41 µg/mL (≈ 212 µM)

CNC(=O)Oc1cccc2c1OC(C)(C)C2 [CARBOFURAN]
inhibition [8]: 49%
apparent second-order inhibition rate constant ki [1]: 43700 M⁻¹ s⁻¹
Kinact [2]: 7130 M⁻¹ s⁻¹
Ratio Ki [3]: 6.1
LC50 (Anopheles gambiae [4]): 16 µg/mL (≈ 72.3 µM)
LD50 (Anopheles gambiae [5]): 0.85 ng

CCN(C)C(=O)Oc1cccc([C@H](C)N(C)C)c1
Selectivity ratio [9]: 1500

CCC(CC)COc1ccccc1OC(=O)NC
Activity (Anopheles gambiae [6]): 27%
apparent second-order inhibition rate constant ki [1]: 4250 M⁻¹ s⁻¹
Kinact [2]: 8 M⁻¹ s⁻¹
Ratio Ki [3]: 530
LD50 (Anopheles gambiae [5]): 81 ng

CCCCc1cccc(OC(=O)NC)c1
apparent second-order inhibition rate constant ki [1]: 12400 M⁻¹ s⁻¹
Kinact [2]: 535 M⁻¹ s⁻¹
Ratio Ki [3]: 23
LC50 (Anopheles gambiae [4]): 237 µg/mL (≈ 1140 µM)

CNC(=O)Oc1cccc(CC(C)C)c1
apparent second-order inhibition rate constant ki [1]: 2580 M⁻¹ s⁻¹
Kinact [2]: 91.7 M⁻¹ s⁻¹
Ratio Ki [3]: 28

CNC(=O)Oc1cccc2ccccc12
inhibition [8]: 49%

CNC(=O)Oc1ccccc1C
apparent second-order inhibition rate constant ki [1]: 21.8 M⁻¹ s⁻¹
Kinact [2]: 4 M⁻¹ s⁻¹
Ratio Ki [3]: 5.4

CNC(=O)Oc1cccc2c1OC(C)(C)O2 [BENDIOCARB]
inhibition [8]: 49%
apparent second-order inhibition rate constant ki [1]: 14000 M⁻¹ s⁻¹
Kinact [2]: 1850 M⁻¹ s⁻¹
Ratio Ki [3]: 7.6
LC50 (Anopheles gambiae [4]): 16 µg/mL (≈ 71.7 µM)
LD50 (Anopheles gambiae [5]): 0.74 ng

CNC(=O)Oc1cccc(C(C)(C)C)c1
apparent second-order inhibition rate constant ki [1]: 25200 M⁻¹ s⁻¹
Kinact [2]: 2100 M⁻¹ s⁻¹
Ratio Ki [3]: 12
LC50 (Anopheles gambiae [4]): 37 µg/mL (≈ 179 µM)
LD50 (Anopheles gambiae [5]): 4.5 ng

CNC(=O)Oc1ccccc1OC(C)C [PROPOXUR]
inhibition [8]: 49%
apparent second-order inhibition rate constant ki [1]: 4430 M⁻¹ s⁻¹
Kinact [2]: 283 M⁻¹ s⁻¹
Ratio Ki [3]: 16
LC50 (Anopheles gambiae [4]): 39 µg/mL (≈ 186 µM)
LD50 (Anopheles gambiae [5]): 3.2 ng

CCC(C)(C)c1cccc(OC(=O)NC)c1
apparent second-order inhibition rate constant ki [1]: 127000 M⁻¹ s⁻¹
Kinact [2]: 13100 M⁻¹ s⁻¹
Ratio Ki [3]: 9.7
LC50 (Anopheles gambiae [4]): 115 µg/mL (≈ 520 µM)

CNC(=O)Oc1ccccc1OCC1CCCCC1
apparent second-order inhibition rate constant ki [1]: 8 M⁻¹ s⁻¹
Kinact [2]: 3.5 M⁻¹ s⁻¹
Ratio Ki [3]: 2.3

C=C(C)COc1ccccc1OC(=O)NC
apparent second-order inhibition rate constant ki [1]: 1040 M⁻¹ s⁻¹
Kinact [2]: 12.3 M⁻¹ s⁻¹
Ratio Ki [3]: 84

C[N+](C)(C)CCCCCCCCCCCCCCCCCCSS(C)(=O)=O
inhibition [10]: > 95%

CNC(=O)Oc1cccc(C(C)C)c1
apparent second-order inhibition rate constant ki [1]: 54500 M⁻¹ s⁻¹
Kinact [2]: 6380 M⁻¹ s⁻¹
Ratio Ki [3]: 8.5

CCC(CC)CCc1ccccc1OC(=O)NC
apparent second-order inhibition rate constant ki [1]: 1260 M⁻¹ s⁻¹
Kinact [2]: 12.5 M⁻¹ s⁻¹
Ratio Ki [3]: 100

CNC(=O)Oc1cccc(C)c1 [METOLCARB]
apparent second-order inhibition rate constant ki [1]: 287 M⁻¹ s⁻¹
Kinact [2]: 8.67 M⁻¹ s⁻¹
Ratio Ki [3]: 33
LC50 (Anopheles gambiae [4]): 712 µg/mL (≈ 4310 µM)

CCC(C)CSc1ccccc1OC(=O)NC (racemic)
apparent second-order inhibition rate constant ki [1]: 13400 M⁻¹ s⁻¹
Kinact [2]: 280 M⁻¹ s⁻¹
Ratio Ki [3]: 48

CCC(C)(c1cccc(OC(=O)NC)c1)C(F)(F)F (racemic)
apparent second-order inhibition rate constant ki [1]: 54500 M⁻¹ s⁻¹
Kinact [2]: 6250 M⁻¹ s⁻¹
Ratio Ki [3]: 8.7
LC50 (Anopheles gambiae [4]): 68 µg/mL (≈ 247 µM)

CNC(=O)Oc1ccccc1OCC1CCCC1
apparent second-order inhibition rate constant ki [1]: 163 M⁻¹ s⁻¹
Kinact [2]: 4.67 M⁻¹ s⁻¹
Ratio Ki [3]: 36
